From ChEMBL document CHEMBL1126556, “Novel antiasthmatic agents with dual activities of thromboxane A2 synthetase inhibition and bronchodilation. 1. 2-[2-(1-Imidazolyl)alkyl]-1(2H)-phthalazinones” (J Med Chem, 1993)
pIC50: −log10 of the molar value.

Key:
[1] = species on record: Cavia porcellus; experiment: Tested in vitro for bronchodilatory activity by spontaneous tone inhibition in guinea pig tracheal strips; format: functional; conditions: Trachea
[2] = test system: Cavia porcellus; experiment: In vivo inhibitory effect on airway constriction induced by histamine 2-5 micro g/kg iv at 1 min after 10 mg/kg intravenous dose in anesthetized guinea pigs; format: functional
Outline: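 Male Dunkin-Hartley guinea pigs, anesthetized with pentobarbital 35 mg/kg ip, cannulated at jugular vein and trachea, ventilated at 10 mL/kg and 60 strokes/min. Insufflation pressure recorded continuously by transducer. Histamine given iv every 10 min until the constriction was reproducible. Compound 10 mg/kg iv given 1 min before the next challenge. Result is mean % inhibition against control response, from ≥3 experiments.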

[3] = biological target: T1, Thromboxane-A synthase (Rattus norvegicus) (UniProt P49430); experiment: Tested for inhibition of thromboxane A2 (TXA2) production in rat serum by ex vivo assay after peroral dose of 30 mg/kg; format: functional, organism-based; design: dose 30 mg/kg
T1 sequence (whole entry): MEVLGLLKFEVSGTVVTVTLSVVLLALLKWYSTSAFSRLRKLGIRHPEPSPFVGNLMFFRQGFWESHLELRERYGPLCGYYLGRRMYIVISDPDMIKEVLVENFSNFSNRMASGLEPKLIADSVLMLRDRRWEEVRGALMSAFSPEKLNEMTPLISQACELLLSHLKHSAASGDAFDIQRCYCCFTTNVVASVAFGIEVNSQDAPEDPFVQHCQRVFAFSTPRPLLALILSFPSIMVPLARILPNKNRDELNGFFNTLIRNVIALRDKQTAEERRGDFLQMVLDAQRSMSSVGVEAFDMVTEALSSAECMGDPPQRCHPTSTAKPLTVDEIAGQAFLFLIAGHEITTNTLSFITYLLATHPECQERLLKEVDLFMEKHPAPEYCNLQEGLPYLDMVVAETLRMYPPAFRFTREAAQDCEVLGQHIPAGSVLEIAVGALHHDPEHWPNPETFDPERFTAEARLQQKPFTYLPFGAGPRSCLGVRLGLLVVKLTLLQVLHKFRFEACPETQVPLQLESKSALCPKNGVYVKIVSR
Outline: (§1)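 Male SD rats (240–260 g), fasted 20 h, dosed orally in 0.5% carboxymethylcellulose or given vehicle. After 1 h under ether, 2 mL cardiac blood was drawn and clotted 90 min at 37 °C. Serum was EtOH-deproteinized and stored at -20 °C. TXB₂ measured by radioimmunoassay. % inhibition calculated against each vehicle control group.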

[4] = test system: Thromboxane-A synthase (Oryctolagus cuniculus); experiment: Tested for inhibition of thromboxane A2 (TXA2) production in rabbit by in vitro assay at 1 uM
[5] = Partition coefficient (logP); format: physicochemical; conditions: octanol/water
[6] = test system: Rattus norvegicus; experiment: Tested for inhibition of TXA2 production in rat serum by ex vivo assay after peroral dose of 3 mg/kg; format: functional; conditions: route oral; outline: as §1

SMILES	pIC50 [1]	inhibition in vivo at 10 mg/kg [2]	inhibition [3]	inhibition [4]	logP [5]	inhibition in vivo at 3 mg/kg [6]
CCOc1ccc(-c2nn(CCn3ccnc3)c(=O)c3ccccc23)cc1	5.25	87%	68%	54%	–	–
O=c1c2ccccc2c(-c2ccccc2)nn1CCCCCn1ccnc1	4.63	–	–	69%	–	–
O=c1c2ccccc2c(-c2ccc(F)cc2)nn1CCn1ccnc1	4.80	100%	46%	33%	–	–
CCOC(=O)c1cccc(-c2nn(CCn3ccnc3)c(=O)c3ccccc23)c1	5.63	90%	0%	55%	–	–
COc1ccc(-c2nn(CCn3ccnc3)c(=O)c3ccccc23)cc1	4.60	0%	50%	74%	2.06	–
CCOC(=O)c1ccc(-c2nn(CCn3ccnc3)c(=O)c3ccccc23)cc1	5.00	92%	–	60%	–	–
COc1ccc(-c2nn(CCn3ccnc3)c(=O)c3ccccc23)cc1OC	5.19	90%	32%	27%	–	–
COc1ccc(-c2nn(CCn3ccnc3)c(=O)c3ccccc23)cc1F	5.41	54%	60%	63%	–	–
CCc1ccc(-c2nn(CCn3ccnc3)c(=O)c3ccccc23)s1	5.75	96%	52%	67%	3.02	–
Cc1nn(CCn2ccnc2)c(=O)c2ccccc12	< 4.00	–	–	10%	0.538	–
CC(C)c1ccc(-c2nn(CCn3ccnc3)c(=O)c3ccccc23)cc1	5.27	68%	52%	64%	–	–
O=c1c2ccccc2c(C2CCCCC2)nn1CCn1ccnc1	6.17	71%	28%	32%	3.19	–
CC(=O)c1ccc(-c2nn(CCn3ccnc3)c(=O)c3ccccc23)s1	4.82	94%	5%	80%	1.51	–
CSc1ccc(-c2nn(CCn3ccnc3)c(=O)c3ccccc23)cc1	5.35	73%	67%	83%	2.7	–
O=c1c2ccccc2c(-c2ccccc2)nn1CCCCCCCCn1ccnc1	5.09	–	–	63%	–	–
O=c1c2ccccc2c(-c2cccs2)nn1CCn1ccnc1	5.45	84%	47%	22%	1.99	–
O=c1c2ccccc2c(-c2cccnc2)nn1CCn1ccnc1	4.57	97%	90%	–	0.66	63%
O=C(O)c1ccccc1-c1nn(CCn2ccnc2)c(=O)c2ccccc12	4.31	94%	–	14%	–	–
O=c1c2ccccc2c(-c2ccc(Cl)s2)nn1CCn1ccnc1	5.84	96%	15%	47%	–	–
CCOC(=O)c1ccc(-c2nn(CCn3ccnc3)c(=O)c3ccccc23)s1	4.88	92%	–	62%	–	–
O=c1c2ccccc2c(Cc2cccs2)nn1CCn1ccnc1	5.12	100%	35%	29%	–	–
O=c1c2ccccc2c(Cc2ccccc2)nn1CCn1ccnc1	4.97	98%	-5%	45%	–	–
CCOC(=O)c1ccccc1-c1nn(CCn2ccnc2)c(=O)c2ccccc12	4.22	60%	–	64%	–	–

SMILES	pIC50 [1]	inhibition in vivo at 10 mg/kg [2]	inhibition [3]	inhibition [4]	logP [5]	inhibition in vivo at 3 mg/kg [6]
O=c1c2ccccc2c(-c2ccccc2)nn1CCCn1ccnc1	4.96	–	–	57%	–	–
O=c1c2ccccc2c(Cc2ccc(Cl)cc2)nn1CCn1ccnc1	5.25	100%	40%	49%	–	–
Cc1ccc(-c2nn(CCn3ccnc3)c(=O)c3ccccc23)s1	5.18	26%	0%	53%	–	–
O=C(O)/C=C/c1ccc(Cn2ccnc2)cc1 [OZAGREL]	< 3.00	0%	–	–	–	–
Cc1ccc(-c2nn(CCn3ccnc3)c(=O)c3ccccc23)cc1	5.29	94%	0%	76%	–	–
O=c1c2ccccc2c(-c2ccccc2)nn1CCCCn1ccnc1	4.76	–	–	65%	–	–
CCc1ccc(-c2nn(CCn3ccnc3)c(=O)c3ccccc23)cc1	5.11	8%	55%	79%	3.17	–
CC(C)Cc1nn(CCn2ccnc2)c(=O)c2ccccc12	4.92	–	21%	14%	2	–
O=c1c2ccccc2c(-c2ccccn2)nn1CCn1ccnc1	4.37	30%	41%	20%	0.87	–
CCc1ccsc1-c1nn(CCn2ccnc2)c(=O)c2ccccc12	4.73	84%	46%	68%	–	–
O=c1c2ccccc2c(-c2ccccc2)nn1CCCCCCn1ccnc1	5.01	–	–	79%	–	–
COc1ccc(-c2nn(CCn3ccnc3)c(=O)c3ccccc23)s1	5.37	–	–	88%	1.94	–
O=C(O)c1cccc(-c2nn(CCn3ccnc3)c(=O)c3ccccc23)c1	< 4.00	33%	–	10%	–	–
O=C(O)c1ccc(-c2nn(CCn3ccnc3)c(=O)c3ccccc23)s1	4.46	5%	–	–	–	–
O=c1c2ccccc2c(-c2ccncc2)nn1CCn1ccnc1	4.62	100%	47%	27%	0.66	–
O=c1c2ccccc2c(-c2ccccc2)nn1CCn1ccnc1	5.88	88%	0%	41%	2.14	–
O=c1c2ccccc2c(-c2ccc(Cl)cc2)nn1CCn1ccnc1	5.69	71%	40%	63%	–	–
O=c1c2ccccc2c(-c2ccco2)nn1CCn1ccnc1	4.37	–	–	27%	1.52	–
O=C(O)c1ccc(-c2nn(CCn3ccnc3)c(=O)c3ccccc23)cc1	4.19	21%	–	24%	–	–
Cn1c(=O)c2[nH]cnc2n(C)c1=O [AMINOPHYLLINE]	4.33	86%	0%	–	–	–
O=c1c2ccccc2c(-c2ccc(C(F)(F)F)cc2)nn1CCn1ccnc1	4.95	–	–	40%	–	–
O=c1c2ccccc2c(-c2cccc(C(F)(F)F)c2)nn1CCn1ccnc1	6.00	42%	37%	49%	–	–
O=c1c2ccccc2c(C2CCCC2)nn1CCn1ccnc1	5.23	98%	–	38%	2.63	–
